ChEMBL document CHEMBL3352402, “Pharmacological evaluation and docking studies of α,β-unsaturated carbonyl based synthetic compounds as inhibitors of secretory phospholipase A₂, cyclooxygenases, lipoxygenase and proinflammatory cytokines” (Bioorg Med Chem, 2014)
The source made the active and inactive calls. No cut-off for these calls is given here.

Assays:
[1] = Inhibition of sPLA2-V (unknown origin) using substrate 1,2-bis(heptanoylthio)-glycerophosphocholine by Ellman's method based photometric assay; design: species or system Homo sapiens
[2] = target: T1, Prostaglandin G/H synthase 1 (Ovis aries, UniProt P05979); test: Inhibition of ovine COX1 using arachidonic acid substrate assessed as PGE2 production ELISA method after 2 mins
T1 sequence (P05979 whole entry): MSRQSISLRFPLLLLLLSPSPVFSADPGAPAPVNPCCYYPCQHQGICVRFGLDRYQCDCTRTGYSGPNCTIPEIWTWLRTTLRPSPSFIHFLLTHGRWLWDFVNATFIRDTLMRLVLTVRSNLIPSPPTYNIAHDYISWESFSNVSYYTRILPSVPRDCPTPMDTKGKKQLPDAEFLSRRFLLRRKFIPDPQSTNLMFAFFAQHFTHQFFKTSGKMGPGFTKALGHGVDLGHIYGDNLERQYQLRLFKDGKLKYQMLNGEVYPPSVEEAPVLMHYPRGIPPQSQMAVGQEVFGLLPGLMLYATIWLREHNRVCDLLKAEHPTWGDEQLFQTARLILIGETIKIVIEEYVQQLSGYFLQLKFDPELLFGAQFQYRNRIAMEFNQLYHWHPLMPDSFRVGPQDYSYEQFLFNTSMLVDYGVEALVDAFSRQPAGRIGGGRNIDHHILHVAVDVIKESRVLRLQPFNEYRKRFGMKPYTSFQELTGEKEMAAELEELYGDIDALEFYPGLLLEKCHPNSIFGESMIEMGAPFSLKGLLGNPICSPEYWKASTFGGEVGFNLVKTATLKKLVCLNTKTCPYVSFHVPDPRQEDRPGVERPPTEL

[3] = target: Lipoxygenase (Glycine max) (UniProt Q39829); test: (§1) Inhibition of soybean lipoxygenase after 5 mins by colorimetric assay
Outline: (§2)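 Purified soybean lipoxygenase resuspended in 0.1 M Tris-HCl, pH 7. Enzyme plus test sample was started with substrate (dissolved in KOH, diluted to 1 mM) at room temperature for 5 min. Chromogen was added for 5 min to stop the reaction, then absorbance read at 490 nm. Activity is relative to enzyme plus substrate alone.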

[4] = target: Lipoxygenase (Glycine max, UniProt Q39829); test: as §1; outline: as §2
[5] = target: Lipoxygenase (Glycine max) (UniProt Q39829); test: Inhibition of soybean lipoxygenase at 40 ug/mL after 5 mins by colorimetric assay
[6] = target: T2, Prostaglandin G/H synthase 2 (Homo sapiens, UniProt P35354); test: Inhibition of human recombinant COX2 using arachidonic acid substrate assessed as PGE2 production ELISA method after 2 mins
T2 sequence (P35354 whole entry): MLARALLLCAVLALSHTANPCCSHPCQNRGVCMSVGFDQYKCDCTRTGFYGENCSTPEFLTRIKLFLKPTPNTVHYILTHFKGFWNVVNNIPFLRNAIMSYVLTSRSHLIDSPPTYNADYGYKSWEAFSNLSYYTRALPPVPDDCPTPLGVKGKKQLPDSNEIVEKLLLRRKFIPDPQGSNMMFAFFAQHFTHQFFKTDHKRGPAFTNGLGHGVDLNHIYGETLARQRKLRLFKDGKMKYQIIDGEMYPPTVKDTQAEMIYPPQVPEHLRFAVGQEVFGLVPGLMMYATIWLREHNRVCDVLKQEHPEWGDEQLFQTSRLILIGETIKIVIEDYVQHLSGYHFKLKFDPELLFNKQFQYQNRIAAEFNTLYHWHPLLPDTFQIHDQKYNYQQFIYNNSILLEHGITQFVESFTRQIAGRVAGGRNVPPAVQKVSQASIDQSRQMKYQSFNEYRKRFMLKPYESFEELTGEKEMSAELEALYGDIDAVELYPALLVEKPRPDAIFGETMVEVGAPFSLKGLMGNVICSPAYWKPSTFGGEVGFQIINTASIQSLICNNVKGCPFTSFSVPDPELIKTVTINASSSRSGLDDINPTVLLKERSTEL

[7] = test system: RAW264.7; test: Inhibition of IL6 release in mouse RAW264.7 cells at 10 uM per-treated with compound for 2 hrs before LPS challenge for 22 hrs by ELISA method; assay type: functional
Outline: (§3)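 RAW 264.7 macrophages grown in DMEM with 10% heat-inactivated FBS and 1% Pen Strep, 37°C, 5% CO2. Pretreated 2 h with compound (10 µM) or vehicle, then LPS (0.5 µg/ml, in PBS) 22 h. Medium was centrifuged and cytokine measured by mouse ELISA. Levels were normalized to total protein of the cell pellet and expressed as percent of LPS control. Triplicates, mean ± SEM.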

[8] = test system: RAW264.7; test: Inhibition of TNFalpha expression in mouse RAW264.7 cells at 10 uM per-treated with compound for 2 hrs before LPS challenge for 22 hrs by ELISA method; assay type: functional
[9] = test system: RAW264.7; test: Immunostimulatory activity in mouse RAW264.7 cells assessed as stimulation of IL6 release at 10 uM per-treated with compound for 2 hrs before LPS challenge for 22 hrs by ELISA method; assay type: functional, cell-based; outline: as §3
[10] = test system: RAW264.7; test: Immunostimulatory activity in mouse RAW264.7 cells assessed as stimulation of TNFalpha expression at 10 uM per-treated with compound for 2 hrs before LPS challenge for 22 hrs by ELISA method; assay type: functional, cell-based; outline: as §3

Compound	IC50 [1]	IC50 [2]	inhibition [3]	IC50 [4]	inhibition [5]	IC50 [6]	inhibition at 10 µM [7]	inhibition at 10 µM [8]	Activity [9]	Activity [10]
COc1cc(/C=C/C(=O)CC(=O)/C=C/c2ccc(O)c(OC)c2)ccc1O [CURCUMIN]	10.1 µM	29.7 µM	Dose-dependent effect	59.5 µM	68.3%					
CCOC(OCC)c1ccc(/C=C/C(=O)C2CCc3ccccc3C2=O)cc1 (stereo unspecified)	27.7 µM	1.12 µM	69.5%	52.2 µM	69.5%	13.3 µM				
CC(Cc1ccc(O)c(O)c1)C(C)Cc1ccc(O)c(O)c1 (stereo unspecified) [NORDIHYDROGUAIARETIC ACID]				9.23 µM						
CCOC(OCC)c1ccc(/C=C/C(=O)/C=C/c2ccc(C(OCC)OCC)cc2)cc1	19.2 µM	3.22 µM		210 µM		31.5 µM	76%			
CN1C/C(=C\c2ccc(N3CCCC3)cc2)C(=O)/C(=C/c2ccc(N3CCCC3)cc2)C1	11.2 µM	69.2 µM				> 100 µM				
CCOC(OCC)c1ccc(/C=C2\CNC/C(=C\c3ccc(C(OCC)OCC)cc3)C2=O)cc1	7.14 µM			88.4 µM		27.7 µM	91%	91%		
CCOC(OCC)c1ccc(/C=C2\CN(C)C/C(=C\c3ccc(C(OCC)OCC)cc3)C2=O)cc1	4.21 µM			65.6 µM	67.6%	38.2 µM	76%	73%		
CN(C)c1ccc(/C=C/C(=O)C2CCc3ccccc3C2=O)c([N+](=O)[O-])c1 (stereo unspecified)	22.2 µM	29.3 µM		157 µM		37.7 µM				
CN(C)c1ccc(/C=C2\CCc3ccccc3C2=O)c([N+](=O)[O-])c1	37.6 µM	21.5 µM				28 µM			Active	
O=C1/C(=C/c2ccc(N3CCCC3)cc2)CNC/C1=C\c1ccc(N2CCCC2)cc1	12.1 µM					> 100 µM				
CN(C)c1ccc(/C=C2\CNC/C(=C\c3ccc(N(C)C)cc3[N+](=O)[O-])C2=O)c([N+](=O)[O-])c1	4.19 µM	0.67 µM		39.5 µM		7.88 µM	76%	73%		
O=C(/C=C/c1ccc(N2CCCC2)cc1)/C=C/c1ccc(N2CCCC2)cc1	29.3 µM	49.3 µM				69.8 µM				
CN(C)c1ccc(/C=C2/CCC/C(=C\c3ccc(N(C)C)cc3[N+](=O)[O-])C2=O)c([N+](=O)[O-])c1	11.2 µM	0.42 µM		29.3 µM		> 100 µM				
O=C1/C(=C/c2ccc(N3CCCC3)cc2)CC/C1=C\c1ccc(N2CCCC2)cc1	55.7 µM	37.8 µM				46.2 µM				Active
O=C1/C(=C/c2ccc(N3CCCC3)cc2)Cc2ccccc21	67.3 µM					54.6 µM			Active	Active
O=C1/C(=C/c2ccc(N3CCCC3)cc2)CCc2ccccc21	54.2 µM	33.5 µM				> 100 µM				
CN(C)c1ccc(/C=C/C(=O)/C=C/c2ccc(N(C)C)cc2[N+](=O)[O-])c([N+](=O)[O-])c1	18.2 µM	3.96 µM		103 µM		15 µM	76%			

Compound	IC50 [1]	IC50 [2]	inhibition [3]	IC50 [4]	inhibition [5]	IC50 [6]	inhibition at 10 µM [7]	inhibition at 10 µM [8]	Activity [9]	Activity [10]
CN(C)c1ccc(/C=C2\CN(Cc3ccccc3)C/C(=C\c3ccc(N(C)C)cc3[N+](=O)[O-])C2=O)c([N+](=O)[O-])c1	15.2 µM	14.6 µM		211 µM		19.2 µM				
CCOC(OCC)c1ccc(/C=C2\CCc3ccccc3C2=O)cc1	58.2 µM					> 100 µM				Active
CN1C/C(=C\c2ccc(N(C)C)cc2[N+](=O)[O-])C(=O)/C(=C/c2ccc(N(C)C)cc2[N+](=O)[O-])C1	2.19 µM	1.22 µM		38.3 µM		9.12 µM	91%	91%		
CCOC(OCC)c1ccc(/C=C2\CC/C(=C\c3ccc(C(OCC)OCC)cc3)C2=O)cc1						14.8 µM				
CN(C)c1ccc(/C=C2\COC/C(=C\c3ccc(N(C)C)cc3[N+](=O)[O-])C2=O)c([N+](=O)[O-])c1	7.79 µM	0.72 µM		44.7 µM		18.6 µM	76%	73%		
CN(C)c1ccc(/C=C2\Cc3ccccc3C2=O)c([N+](=O)[O-])c1	28 µM	9.91 µM				14.8 µM				
CCOC(OCC)c1ccc(/C=C2\CN(Cc3ccccc3)C/C(=C\c3ccc(C(OCC)OCC)cc3)C2=O)cc1	17.8 µM	3.17 µM				> 100 µM				
CN(C)c1ccc(/C=C2\CC/C(=C\c3ccc(N(C)C)cc3[N+](=O)[O-])C2=O)c([N+](=O)[O-])c1	38.4 µM					> 100 µM				
CCOC(OCC)c1ccc(/C=C2\COC/C(=C\c3ccc(C(OCC)OCC)cc3)C2=O)cc1	8.76 µM			91 µM		11.2 µM		73%		
O=C1/C(=C/c2ccc(N3CCCC3)cc2)COC/C1=C\c1ccc(N2CCCC2)cc1	15.2 µM	39.4 µM				> 100 µM				
O=C1/C(=C/c2ccc(N3CCCC3)cc2)CN(Cc2ccccc2)C/C1=C\c1ccc(N2CCCC2)cc1	19.2 µM	51.3 µM				57.2 µM				
O=C1/C(=C/c2ccc(N3CCCC3)cc2)CCC/C1=C\c1ccc(N2CCCC2)cc1	28.3 µM	33.5 µM				54.3 µM				
C[C@@H]1C[C@H]2[C@@H]3CCC4=CC(=O)C=C[C@]4(C)[C@@]3(F)[C@@H](O)C[C@]2(C)[C@@]1(O)C(=O)CO [DEXAMETHASONE]	0.61 µM									
CCOC(OCC)c1ccc(/C=C2\Cc3ccccc3C2=O)cc1	37.3 µM	2.22 µM				19.3 µM				
CCOC(OCC)c1ccc(/C=C2\CCC/C(=C\c3ccc(C(OCC)OCC)cc3)C2=O)cc1	12.6 µM			83.1 µM		17.4 µM				
O=C(/C=C/c1ccc(N2CCCC2)cc1)C1CCc2ccccc2C1=O (stereo unspecified)	44.1 µM					61.2 µM			Active	
